Activity calls are given as the source filed them. The rule behind the calls is not given here.
Tests used:
[1] = target: T1, Retinoic acid receptor beta (Homo sapiens) (UniProt P10826); assay: Transcriptional activation of human RARbeta expressed in human MG63 cells coexpressing RARE at 1 uM after 48 hrs by luciferase reporter gene assay; format: cell-based; conditions: MG-63
T1 sequence (whole entry): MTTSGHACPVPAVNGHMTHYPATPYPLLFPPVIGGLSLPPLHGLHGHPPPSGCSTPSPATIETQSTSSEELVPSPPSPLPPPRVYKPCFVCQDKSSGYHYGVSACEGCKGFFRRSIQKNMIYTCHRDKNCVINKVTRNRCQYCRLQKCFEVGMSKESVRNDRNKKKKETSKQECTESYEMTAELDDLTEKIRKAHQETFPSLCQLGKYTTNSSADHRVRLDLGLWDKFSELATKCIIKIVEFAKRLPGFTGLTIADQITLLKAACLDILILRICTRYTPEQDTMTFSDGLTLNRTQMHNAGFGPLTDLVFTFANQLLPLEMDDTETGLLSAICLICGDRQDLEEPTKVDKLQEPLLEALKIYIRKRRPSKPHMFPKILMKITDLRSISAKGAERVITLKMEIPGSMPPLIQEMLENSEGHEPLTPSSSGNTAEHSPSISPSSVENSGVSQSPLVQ
How it was run: (§1)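 MG-63 cells were seeded at 2 × 10^5/well, then transfected using Tfx-50 with an SV40-Luc pGL3 reporter plus pRL-CMV. Cells were treated at 10^-6 M for 2 days. Luciferase was normalised to Renilla and reported as fold versus ethanol control, from at least three repeats with SEM.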

HL-60 [2] = assay: Cell cycle arrest in human HL60 cells assessed as accumulation at G0/G1 phase at 25 uM after 24 hrs by flow cytometry; format: functional, cell-based
How it was run: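 HL-60 cells grown in RPMI-1640 with 10% charcoal-stripped FCS and kanamycin at 37 °C in 5% CO2. Cells were exposed at 2.5 × 10^-5 M for 24 h, stained with propidium iodide at 4 °C for 20 min and analysed on a 488 nm flow cytometer. The percentage of cells in G0/G1 is given relative to untreated cells.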

[3] = target: T2, Retinoic acid receptor RXR-alpha (Homo sapiens) (UniProt P19793); assay: Transcriptional activation of Gal4-tagged human RXRalpha expressed in human MG63 cells at 1 uM after 48 hrs; format: cell-based; conditions: MG-63
T2 sequence (whole entry): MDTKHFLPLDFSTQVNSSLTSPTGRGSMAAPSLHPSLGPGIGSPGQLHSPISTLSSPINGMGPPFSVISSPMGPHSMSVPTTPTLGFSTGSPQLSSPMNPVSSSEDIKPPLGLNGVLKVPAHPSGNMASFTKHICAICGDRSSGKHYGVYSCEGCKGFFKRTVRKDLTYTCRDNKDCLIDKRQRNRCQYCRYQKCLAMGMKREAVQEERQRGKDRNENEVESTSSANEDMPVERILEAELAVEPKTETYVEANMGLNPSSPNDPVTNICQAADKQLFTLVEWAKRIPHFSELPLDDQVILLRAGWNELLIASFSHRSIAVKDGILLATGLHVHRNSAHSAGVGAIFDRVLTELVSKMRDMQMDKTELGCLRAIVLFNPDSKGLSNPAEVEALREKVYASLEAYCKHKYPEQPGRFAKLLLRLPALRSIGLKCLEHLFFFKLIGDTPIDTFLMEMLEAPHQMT
How it was run: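 Human osteosarcoma MG-63 cells in DMEM with 10% charcoal-stripped FCS were seeded at 2 × 10^5/well the day before transfection. They were cotransfected with human RXR fused to the GAL4 DNA-binding domain, a GAL4-site luciferase reporter and a pRL-CMV control. Cells were then exposed at 10^-6 M for 48 h. Firefly luciferase was normalised to Renilla and expressed as fold over ethanol vehicle, from three experiments with SEM.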

HL-60 [4] = assay: Antiproliferative activity against human HL60 cells after 24 hrs; format: functional, cell-based
HL-60 [5] = assay: Induction of cell differentiation in human HL60 cells assessed as differentiation in to granulocytes; format: functional, cell-based
HL-60 [6] = assay: Induction of apoptosis in human HL60 cells after 24 hrs; format: functional, cell-based; conditions: in the assay text read “after 3 days” for “after 24 hrs”
How it was run: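 HL-60 cells were seeded at 10^5 cells/well in RPMI-1640 and treated at 10^-6–10^-4 M. They were propidium iodide-stained and analysed by flow cytometry for cell cycle. Apoptosis is expressed as percent dead cells relative to the total untreated cell count, shown as mean with SEM.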

[7] = target: T3, Cellular retinoic acid-binding protein 2 (Rattus norvegicus) (UniProt P51673); assay: Transcriptional activation of rat CRABP2 expressed in human MG63 cells coexpressing RXRE at 1 uM after 48 hrs; format: cell-based; conditions: MG-63; how it was run: as §1
T3 sequence (whole entry): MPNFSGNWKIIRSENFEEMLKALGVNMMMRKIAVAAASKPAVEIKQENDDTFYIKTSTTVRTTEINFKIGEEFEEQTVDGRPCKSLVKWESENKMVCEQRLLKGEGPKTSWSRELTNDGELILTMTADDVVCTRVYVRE

Activity [1] | Activity [3] | Activity [7] | Structure (SMILES) | Activity (HL-60 [2]) | Activity (HL-60 [4]) | Activity (HL-60 [5]) | Activity (HL-60 [6])
Active | Active | inactive | CC(C)=CCC/C(C)=C/CC/C(C)=C/CC/C=C/C(=O)O | Active | Active | Active | Active
Active |  | inactive | C/C=C/CC/C(C)=C/CC/C(C)=C/CC/C(C)=C/C(=O)O |  |  |  | 
Active |  | inactive | CC(C)=CCC/C=C/CC/C(C)=C/CC/C(C)=C/C(=O)O |  |  |  | 
Active |  | inactive | CC(C)=CCC/C(C)=C/CC/C=C/CC/C(C)=C/C(=O)O |  |  |  | 

— ChEMBL document CHEMBL1212902, “Efficient synthesis and biological evaluation of demethyl geranylgeranoic acid derivatives” (Bioorg Med Chem, 2010)
